# Measured values pooled from the literature.
# Each line is one published result; the experiments were not run side by side.
# Method: competition with immobilised ligand
# RPS6KA3 N-terminal kinase domain: Ribosomal protein S6 kinase alpha-3, N-terminal kinase domain (RPS6KA3, Homo sapiens, UniProt P51812)
# RPS6KA3 C-terminal kinase domain: Ribosomal protein S6 kinase alpha-3, C-terminal kinase domain (RPS6KA3, Homo sapiens, UniProt P51812)
SMILES,target,read-out,concentration,remaining binding
COc1ncc2cc3ccccc3nc2c1C#N,RPS6KA3 N-terminal kinase domain,cell-free assay,5 µM,89%
O=C(NCC1CCOCC1)c1n[nH]cc1NC(=O)c1c(F)cccc1F,RPS6KA3 C-terminal kinase domain,binding,1 µM,98%
Nc1ncc2c(n1)-c1c([nH]c3ccc(C#CC4CC4)cc13)CCCC2,RPS6KA3 C-terminal kinase domain,binding,1 µM,100%
C[C@@H]1CCN(c2nccc(-c3cnn4ncccc34)n2)C1,RPS6KA3 N-terminal kinase domain,binding,1 µM,74%
NS(=O)(=O)c1cc(NC(=O)C2(c3ccccc3Cl)CC2)ccc1Oc1cccc(Cl)c1,RPS6KA3 N-terminal kinase domain,cell-free assay,1 µM,92%
O=C(NCCCN1CCOCC1)c1ccc(Nc2nccc(-c3cc4ccccc4s3)n2)cc1,RPS6KA3 N-terminal kinase domain,binding,1 µM,76%
CN(C)C(=O)Cn1cc(-c2nc([C@@](C)(c3ccc(-c4cnc(N)nc4)cc3)C3CC3)no2)cn1,RPS6KA3 N-terminal kinase domain,cell-free assay,1 µM,83%
CC1CCCN1c1nccc(-c2cnn3ncccc23)n1 (stereo not drawn),RPS6KA3 N-terminal kinase domain,binding,1 µM,100%
CCc1ccccc1C(=O)Nc1n[nH]c2c(C)c(F)c(C3C(C#N)=C(C)N(C)C(C)=C3C#N)cc12,RPS6KA3 N-terminal kinase domain,cell-free assay,1 µM,0.3%
CCN1CCN(Cc2ccc(C(=O)Nc3ccc(C)c(Oc4ccc5c(c4)CC(=O)N5)c3)cc2C(F)(F)F)CC1,RPS6KA3 C-terminal kinase domain,binding,1 µM,100%
Cc1cnn2ncc(-c3ccnc(N(C)C)n3)c2c1,RPS6KA3 N-terminal kinase domain,binding,1 µM,95%
O=S(=O)(NC1CCC(c2cc(F)ccc2F)(S(=O)(=O)c2ccc(Cl)cc2)CC1)C(F)(F)F (stereo not drawn),RPS6KA3 C-terminal kinase domain,cell-free assay,1 µM,83%
CN(CCCC(F)(F)F)c1nccc(-c2cnn3ncccc23)n1,RPS6KA3 C-terminal kinase domain,binding,1 µM,100%
Cc1noc([C@H]2C[C@@H](c3ccc(C(F)(F)F)cc3)CN(C(=O)N3CCS(=O)(=O)C3)C2)n1,RPS6KA3 N-terminal kinase domain,cell-free assay,1 µM,100%
CNC(=O)[C@@H]1CC[C@@H](n2c(-c3ccc4cnccc4c3)nc3ccc(C(=O)NCc4cccc(C(N)=O)c4)cc32)C1,RPS6KA3 C-terminal kinase domain,binding,1 µM,100%
Cc1cnc(Nc2ccc(C(=O)N3CCC(N4CCCC4)CC3)cc2)nc1-c1cc2ccccc2s1,RPS6KA3 N-terminal kinase domain,binding,1 µM,22%
O=C1NC(c2ccccn2)Sc2ccccc21 (stereo not drawn),RPS6KA3 N-terminal kinase domain,cell-free assay,1 µM,72%
N[C@@H]1CCN(c2nccc(-c3cnn4ncccc34)n2)C1,RPS6KA3 N-terminal kinase domain,binding,1 µM,100%
